Assay [1] deals with Bcl-2-like protein 1/E3 ubiquitin-protein ligase XIAP (Homo sapiens). In words: Protac activity at BCL-XL/XIAP E3 ligase in human MyLa1929 cells assessed as degradation of BCL-XL by measuring remaining protein at 500 nM measured after 16 hrs by Western blot analysis (reference value: 100%). In general terms: Immunoblotting shows a protein as a band on a membrane.
Assay [2] in a line: Antiproliferative activity against human MyLa1929 cells assessed as cell viability measured after 72 hrs by MTS assay. Format: functional, cell-based. In short, it runs like this:
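MTS tetrazolium read-out of viability after 72 h continuous exposure. MyLa 1929 seeded at 1×10^5 cells per well; EC50/IC50 fitted from concentration–response curves. For MyLa 1929, values are means of at least two independent experiments.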

Assay [3] is described as follows: Selectivity ratio of IC50 for human platelets to IC50 for human MyLa1929 cells. The method in brief: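 Platelets were isolated from platelet-rich plasma in acid citrate buffer with PGE1 (1 µM) and apyrase (0.2 units/mL) at final concentration. They were adjusted to 2 × 10^8/mL in HEPES Tyrode's buffer with 10% FBS, PGE1 and apyrase, then treated for 48 h and read by MTS. MyLa 1929 cells (1×10^5 per well) were treated for 72 h and read by MTS, with IC50 from at least two independent experiments. The ratio is platelet IC50 over MyLa 1929 IC50.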

Assay [4] has as its system Platelet. In words: Cytotoxicity against human platelet assessed as cell viability measured after 48 hrs by MTS assay.
Assay [5] concerns WI-38. In words: Cytotoxicity against human WI-38 cells assessed as cell viability measured after 72 hrs by MTS assay. Format: cell-based. The conditions noted are these: WI-38, 72 h. (In general: Formazan colour is commonly taken as a measure of viable cells.)
Assay [6] deals with MOLT-4. In words: Antiproliferative activity against human MOLT-4 cells assessed as cell viability measured after 72 hrs by MTS assay. Format: functional, cell-based.
In assay [7] the target is Protein cereblon/Bcl-2-like protein 1 (Homo sapiens) (UniProt Q07817+Q96SW2). Description: Protac activity at BCL-XL/CRBN in human MyLa1929 cells assessed as degradation of BCL-XL at 0.01 to 3 uM measured after 16 hrs by western blot analysis. The class given is cell-based. The conditions noted are these: dose 0.01-3 µM. The method in brief:
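MyLa 1929 cells treated 16 h with compound (single 500 nM or concentration series), then harvested for immunoblot. Membranes blocked in 5% milk/TBS-Tween, primary antibody overnight at 4 °C, HRP secondary, ECL detection. BCL-XL band normalized to β-actin by densitometry; reported as % protein remaining versus vehicle.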

Where [8] appears, read: Homo sapiens, MyLa1929, 72 h, read-out: IC50.

The source made the active and inactive calls. The rule behind the calls is not given here.

Protein cereblon/Bcl-2-like protein 1 (Homo sapiens), sequence (Q07817 whole entry, looked up): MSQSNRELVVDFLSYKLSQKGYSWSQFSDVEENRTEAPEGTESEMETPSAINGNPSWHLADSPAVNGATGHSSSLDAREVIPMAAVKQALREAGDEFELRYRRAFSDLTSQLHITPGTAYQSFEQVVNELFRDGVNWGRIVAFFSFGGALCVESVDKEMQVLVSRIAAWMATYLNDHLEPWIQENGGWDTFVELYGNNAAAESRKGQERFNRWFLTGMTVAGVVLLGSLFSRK
Protein cereblon/Bcl-2-like protein 1 (Homo sapiens), sequence (Q96SW2 whole entry, looked up): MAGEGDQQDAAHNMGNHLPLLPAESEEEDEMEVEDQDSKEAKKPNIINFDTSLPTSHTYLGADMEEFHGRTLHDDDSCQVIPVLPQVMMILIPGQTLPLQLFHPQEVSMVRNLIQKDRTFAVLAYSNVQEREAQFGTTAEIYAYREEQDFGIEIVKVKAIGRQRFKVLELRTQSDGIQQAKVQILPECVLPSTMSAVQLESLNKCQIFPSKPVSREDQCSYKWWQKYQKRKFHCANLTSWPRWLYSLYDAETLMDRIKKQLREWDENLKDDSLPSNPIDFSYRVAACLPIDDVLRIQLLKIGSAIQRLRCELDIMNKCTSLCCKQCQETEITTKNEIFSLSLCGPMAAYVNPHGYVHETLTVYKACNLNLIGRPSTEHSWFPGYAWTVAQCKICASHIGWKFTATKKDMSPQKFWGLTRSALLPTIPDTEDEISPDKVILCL

Usually IC50 stands for the concentration needed to halve the response being measured. On to `CN[C@@H](C)C(=O)N[C@@H](C(=O)N1CCC[C@H]1c1nc(C(=O)c2cccc(OCCOCCOCC(=O)N3CCN(CC[C@H](CSc4ccccc4)Nc4ccc(S(=O)(=O)NC(=O)c5ccc(N6CCN(CC7=C(c8ccc(Cl)cc8)CCC(C)(C)C7)CC6)cc5)cc4S(=O)(=O)C(F)(F)F)CC3)c2)cs1)C1CCCCC1`, for which the Remaining BCL-XL protein in assay [1] stood at 60%. Further, the IC50 in assay [2] (setting [8]) was determined as 143 nM.
The corresponding values for `CN[C@@H](C)C(=O)N[C@@H](C(=O)N1CCC[C@H]1c1nc(C(=O)c2cccc(OCCOCCOCCOCc3cn(CCCC(=O)N4CCN(CC[C@H](CSc5ccccc5)Nc5ccc(S(=O)(=O)NC(=O)c6ccc(N7CCN(CC8=C(c9ccc(Cl)cc9)CCC(C)(C)C8)CC7)cc6)cc5S(=O)(=O)C(F)(F)F)CC4)nn3)c2)cs1)C1CCCCC1` are 59% and 147 nM.
`CN[C@@H](C)C(=O)N[C@@H](C(=O)N1CCC[C@H]1c1nc(C(=O)c2cccc(OCCOCCOCc3cn(CCCC(=O)N4CCN(CC[C@H](CSc5ccccc5)Nc5ccc(S(=O)(=O)NC(=O)c6ccc(N7CCN(CC8=C(c9ccc(Cl)cc9)CCC(C)(C)C8)CC7)cc6)cc5S(=O)(=O)C(F)(F)F)CC4)nn3)c2)cs1)C1CCCCC1`: the Remaining BCL-XL protein in assay [1] stood at 31%. For the same compound, the IC50 in assay [2] (setting [8]) turned out to be 157 nM.
`CC1(C)CCC(c2ccc(Cl)cc2)=C(CN2CCN(c3ccc(C(=O)NS(=O)(=O)c4ccc(N[C@H](CCN5CCOCC5)CSc5ccccc5)c(S(=O)(=O)C(F)(F)F)c4)cc3)CC2)C1` [NAVITOCLAX]: the IC50 was found to be 50 nM in assay [2] (setting [8]), 189 nM in assay [4] and 8060 nM in assay [5]. In assay [3], the “Ratio IC50” value is reported as 137.
As for `CN[C@@H](C)C(=O)N[C@@H](C(=O)N1CCC[C@H]1c1nc(C(=O)c2cccc(OCCCC(=O)N3CCN(CC[C@H](CSc4ccccc4)Nc4ccc(S(=O)(=O)NC(=O)c5ccc(N6CCN(CC7=C(c8ccc(Cl)cc8)CCC(C)(C)C7)CC6)cc5)cc4S(=O)(=O)C(F)(F)F)CC3)c2)cs1)C1CCCCC1`, the Remaining BCL-XL protein in assay [1] is 55%. Besides, in assay [2] (setting [8]), the IC50 was determined as 997 nM.
On to `CN[C@@H](C)C(=O)N[C@@H](C(=O)N1CCC[C@H]1c1nc(C(=O)c2cccc(OCCCCCCC(=O)N3CCN(CC[C@H](CSc4ccccc4)Nc4ccc(S(=O)(=O)NC(=O)c5ccc(N6CCN(CC7=C(c8ccc(Cl)cc8)CCC(C)(C)C7)CC6)cc5)cc4S(=O)(=O)C(F)(F)F)CC3)c2)cs1)C1CCCCC1`, for which, in assay [1], the Remaining BCL-XL protein stood at 108%. Besides, the IC50 in assay [2] (setting [8]) was above 10000 nM.
`CN[C@@H](C)C(=O)N[C@H]1CCO[C@H]2CC(C)(C)[C@@H](C(=O)N[C@@H]3CCCc4cc(O)ccc43)N2C1=O`: the IC50 in assay [2] (setting [8]) is above 10000 nM.
For the compound `O=C1CCC(N2C(=O)c3cccc(NCCOCCOCc4cn(CCCC(=O)N5CCN(CC#Cc6ccc(OCCCc7sc(N8CCc9cccc(C(=O)Nc%10nc%11ccccc%11s%10)c9C8)nc7C(=O)O)c(F)c6)CC5)nn4)c3C2=O)C(=O)N1` (stereo unspecified), the IC50 entry in assay [2] (myla1929) is reported as “Active”. Further, the outcome in assay [6] and in assay [7] was Active.
On to `CN[C@@H](C)C(=O)N[C@@H](C(=O)N1CCC[C@H]1c1nc(C(=O)c2cccc(OCCCCCC(=O)N3CCN(CC[C@H](CSc4ccccc4)Nc4ccc(S(=O)(=O)NC(=O)c5ccc(N6CCN(CC7=C(c8ccc(Cl)cc8)CCC(C)(C)C7)CC6)cc5)cc4S(=O)(=O)C(F)(F)F)CC3)c2)cs1)C1CCCCC1`, for which, in assay [1], the Remaining BCL-XL protein worked out at 104%. In assay [2] (setting [8]), the IC50 was above 10000 nM.
Turning to `CN(CCOCCOCCOCCNc1cccc2c1C(=O)N(C1CCC(=O)NC1=O)C2=O)CC[C@H](CSc1ccccc1)Nc1ccc(S(=O)(=O)NC(=O)c2ccc(N3CCN(CC4=C(c5ccc(Cl)cc5)CCC(C)(C)C4)CC3)cc2)cc1S(=O)(=O)C(F)(F)F` (stereo partly specified), the IC50 result in assay [2] (myla1929) is reported as “Active”. Moreover, the result in assay [6] was Active.
Consider `CN[C@@H](C)C(=O)N[C@@H](C(=O)N1CCC[C@H]1c1nc(C(=O)c2cccc(OCCCCC(=O)N3CCN(CC[C@H](CSc4ccccc4)Nc4ccc(S(=O)(=O)NC(=O)c5ccc(N6CCN(CC7=C(c8ccc(Cl)cc8)CCC(C)(C)C7)CC6)cc5)cc4S(=O)(=O)C(F)(F)F)CC3)c2)cs1)C1CCCCC1`, for which the Remaining BCL-XL protein in assay [1] was 80%. The IC50 in assay [2] (setting [8]) worked out at 1960 nM.
In the case of `CN[C@@H](C)C(=O)N[C@@H](C(=O)N1CCC[C@H]1c1nc(C(=O)c2cccc(OCCOCCOCCOCCOCC(=O)N3CCN(CC[C@H](CSc4ccccc4)Nc4ccc(S(=O)(=O)NC(=O)c5ccc(N6CCN(CC7=C(c8ccc(Cl)cc8)CCC(C)(C)C7)CC6)cc5)cc4S(=O)(=O)C(F)(F)F)CC3)c2)cs1)C1CCCCC1`, the Remaining BCL-XL protein in assay [1] stood at 29%. For the same compound, the IC50 in assay [2] (setting [8]) was 75 nM.
